Laboratory results published in ChEMBL document CHEMBL1145688, “New sesquiterpene hydroquinones from a Taiwanese marine sponge Polyfibrospongia australis” (J Nat Prod, 1997).
Converted amounts (≈) assume the structure as drawn.

Legend:
Format in all cases: functional, cell-based
[1] = Cytotoxicity against human KB16 cells after 3 days by MTT assay; conditions: KB16, 72 h
How it was run: (§1)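 Modified MTT colorimetric assay. Cells seeded at 1000 cells/well and exposed to twofold serial dilutions of compound. Incubation ran 6 days for A-549 and 3 days for KB-16 and P-388. MTT (1 mg/mL) was then added for 5 h at 37 °C, formazan dissolved in DMSO, and absorbance read at 540 nm. IC50 is the concentration giving a 50% absorbance reduction versus untreated cells.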

[2] = test system: P388; experiment: Cytotoxicity against mouse P388 cells after 3 days by MTT assay; conditions: P388, 72 h; how it was run: as §1
[3] = test system: A549; experiment: Cytotoxicity against human A549 cells after 6 days by MTT assay; conditions: A549, 144 h; how it was run: as §1

Compound	IC50 [1] [µg/mL]	IC50 [2] [µg/mL]	IC50 [3] [µg/mL]
C=C1CCC[C@H]2[C@](C)(Cc3cc(C(=O)OC)cc(OC(C)=O)c3OC(C)=O)[C@@H](C)CC[C@]12C	1.8 (≈ 3.94 µM)	1.9 (≈ 4.16 µM)	1.5 (≈ 3.29 µM)
C=C1CCC[C@H]2[C@](C)(Cc3cc(C(=O)OC)cc(OC)c3O)[C@@H](C)CC[C@]12C [POLYFIBROSPONGOL A]	1.4 (≈ 3.62 µM)	0.7 (≈ 1.81 µM)	0.6 (≈ 1.55 µM)
C=C1CCC[C@H]2[C@](C)(Cc3cc(C(=O)OC)cc(O)c3O)[C@@H](C)CC[C@]12C [DICTYOCERATIN A]	1.4 (≈ 3.76 µM)	1.4 (≈ 3.76 µM)	0.7 (≈ 1.88 µM)
C=C1CCC[C@H]2[C@](COC(C)=O)(Cc3cc(C(=O)OC)cc(OC)c3OC(C)=O)[C@@H](C)CC[C@]12C [POLYFIBROSPONGOL B DIACETATE]	> 50	> 50	> 50
C=C1CCC[C@H]2[C@](C)(Cc3cc(C(=O)OC)cc(OC)c3OC(C)=O)[C@@H](C)CC[C@]12C [POLYFIBROSPONGOL A MONOACETATE]	2.1	3.4	3.1
C=C1CCC[C@H]2[C@](C)(CC3=C(O)C(=O)C=C(OC)C3=O)[C@@H](C)CC[C@]12C [ILIMAQUINONE]	0.7 (≈ 1.95 µM)	0.2 (≈ 0.558 µM)	0.4 (≈ 1.12 µM)
C=C1CCC[C@H]2[C@](CO)(Cc3cc(C(=O)OC)cc(OC)c3O)[C@@H](C)CC[C@]12C [POLYFIBROSPONGOL B]	2 (≈ 4.97 µM)	1 (≈ 2.48 µM)	1 (≈ 2.48 µM)
